Test results taken from ChEMBL document CHEMBL1129348, “Effects of modifications of residues in position 3 of dynorphin A(1-11)-NH2 on kappa receptor selectivity and potency” (J Med Chem, 1996).

Columns and labels:
Cavia porcellus [1] = organism: Cavia porcellus; experiment: Evaluated for its ability to inhibit the electrically evoked contraction of the guinea pig ileum(GPI).; format: functional
Procedure, shortened: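 Strips of guinea pig ileum longitudinal muscle–myenteric plexus were electrically stimulated and inhibition of contraction was recorded. IC50 and its standard error came from fitting mean data to the Hill equation by nonlinear least squares. Selected analogues were retested with 1000 nM CTAP as mu antagonist to look for a shift.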

[2] = Ratio between IC50 of GPI and GPB; format: functional
[3] = test system: Opioid receptors mu & kappa (Cavia porcellus); experiment: Selectivity ratio between mu and kappa opioid receptor from guinea pig brain homogenate
[4] = molecular target: Kappa-type opioid receptor (Cavia porcellus, UniProt P41144); experiment: Inhibition of binding [3H][…] at Opioid receptor kappa 1 of guinea pig brain membrane (GPB) homogenates.
Sequence of Kappa-type opioid receptor (P41144 whole entry): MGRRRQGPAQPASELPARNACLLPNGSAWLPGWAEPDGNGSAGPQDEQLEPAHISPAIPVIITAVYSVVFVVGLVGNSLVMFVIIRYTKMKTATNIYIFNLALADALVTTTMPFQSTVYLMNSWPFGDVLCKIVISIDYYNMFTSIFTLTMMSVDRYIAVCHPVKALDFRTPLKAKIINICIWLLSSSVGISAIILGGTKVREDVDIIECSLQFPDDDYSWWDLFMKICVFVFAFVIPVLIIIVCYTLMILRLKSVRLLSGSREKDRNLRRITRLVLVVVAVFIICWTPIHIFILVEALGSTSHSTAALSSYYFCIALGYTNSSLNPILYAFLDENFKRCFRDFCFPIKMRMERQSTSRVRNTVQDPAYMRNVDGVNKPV
Procedure, shortened: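 Whole-brain membranes from adult male guinea pigs (200–400 g) were used. Mean ± SEM of three or more independent measurements.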

[5] = test system: Opioid receptors delta & kappa (Cavia porcellus); experiment: Selectivity ratio between delta and kappa opioid receptor from guinea pig brain homogenate
Mu-type opioid receptor = Mu-type opioid receptor (Cavia porcellus, UniProt P97266); experiment: Inhibition of binding [3H]DAMGO at Opioid receptor mu 1 of guinea pig brain membrane (GPB) homogenates.
Sequence of Mu-type opioid receptor (P97266 whole entry): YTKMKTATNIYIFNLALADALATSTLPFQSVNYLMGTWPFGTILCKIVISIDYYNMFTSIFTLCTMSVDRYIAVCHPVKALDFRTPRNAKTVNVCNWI
Procedure, shortened: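 Membranes from whole brains of adult male guinea pigs (200–400 g). Displacement of [3H]DAMGO at 1.0 nM for mu sites, with 180 min incubation. Values come from at least three independent measurements and are given as mean ± SEM.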

Cavia porcellus [6] = organism: Cavia porcellus; experiment: Ability to inhibit the electrically evoked contraction of the guinea pig ileum(GPI).at concentration of 30 uM; format: functional
[7] = molecular target: Delta-type opioid receptor (Mus musculus) (UniProt P32300); experiment: Agonistic activity towards Opioid receptor delta 1 was determined by evaluating the inhibitory activity towards electrically stimulated mouse vas deferens; conditions: concentration not given here
Sequence of Delta-type opioid receptor (Mus musculus) (P32300 whole entry, looked up): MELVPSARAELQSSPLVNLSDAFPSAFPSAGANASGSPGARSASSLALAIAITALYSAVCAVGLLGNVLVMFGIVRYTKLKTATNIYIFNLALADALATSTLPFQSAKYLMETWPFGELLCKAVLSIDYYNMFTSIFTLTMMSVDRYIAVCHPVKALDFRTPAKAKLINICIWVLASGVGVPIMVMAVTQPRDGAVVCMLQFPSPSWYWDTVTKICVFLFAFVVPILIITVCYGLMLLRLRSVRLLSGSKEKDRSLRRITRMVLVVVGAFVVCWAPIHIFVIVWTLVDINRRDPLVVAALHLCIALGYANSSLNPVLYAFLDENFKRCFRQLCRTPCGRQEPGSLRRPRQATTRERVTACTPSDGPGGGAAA

Cavia porcellus [8] = organism: Cavia porcellus; experiment: Ability to inhibit the electrically evoked contraction of the guinea pig ileum(GPI)at concentration of 30 uM; format: functional
Cavia porcellus [9] = organism: Cavia porcellus; experiment: Ability to inhibit the electrically evoked contraction of the guinea pig ileum(GPI).at concentration of 60 uM; format: functional
Cavia porcellus [10] = organism: Cavia porcellus; experiment: Compound was evaluated for its ability to inhibit the electrically evoked contraction of the guinea pig ileum(GPI).at concentration of 60 uM; format: functional

| Compound | IC50 (Cavia porcellus [1]) | Ratio [2] | Ratio [3] | IC50 [4] | Ratio [5] | IC50 (Mu-type opioid receptor) | inhibition at 30 µM (Cavia porcellus [6]) | inhibition [7] | inhibition at 30 µM (Cavia porcellus [8]) | inhibition at 60 µM (Cavia porcellus [9]) | Inhibition (Cavia porcellus [10]) |
| --- | --- | --- | --- | --- | --- | --- | --- | --- | --- | --- | --- |
| CC[C@H](C)[C@H](NC(=O)[C@H](CCCN=C(N)N)NC(=O)[C@H](CCCN=C(N)N)NC(=O)[C@H](CC(C)C)NC(=O)[C@H](Cc1ccccc1)NC(=O)[C@@H](NC(=O)CNC(=O)[C@@H](N)Cc1ccc(O)cc1)[C@@H](C)c1ccccc1)C(=O)N[C@@H](CCCN=C(N)N)C(=O)N1CCC[C@H]1C(=O)N[C@@H](CCCCN)C(N)=O | 2190 nM | 18 | 11 | 121 nM | 13 | 1350 nM | – | – | – | – | – |
| CC[C@H](C)[C@H](NC(=O)[C@H](CCCN=C(N)N)NC(=O)[C@H](CCCN=C(N)N)NC(=O)[C@H](CC(C)C)NC(=O)[C@H](Cc1ccccc1)NC(=O)[C@@H](CCCCN)NC(=O)CNC(=O)[C@@H](N)Cc1ccc(O)cc1)C(=O)N[C@@H](CCCN=C(N)N)C(=O)N1CCC[C@H]1C(=O)N[C@@H](CCCCN)C(N)=O | 21000 nM | 55 | 5 | – | 42 | – | – | – | – | – | – |
| CC[C@H](C)[C@H](NC(=O)[C@H](CCCNC(=N)N)NC(=O)[C@H](CCCNC(=N)N)NC(=O)[C@H](CC(C)C)NC(=O)[C@H](Cc1ccccc1)NC(=O)[C@@H](CCCCN)NC(=O)CNC(=O)[C@@H](N)Cc1ccc(O)cc1)C(=O)N[C@@H](CCCNC(=N)N)C(=O)N1CCC[C@H]1C(=O)N[C@@H](CCCCN)C(N)=O | – | – | – | 380 nM | – | 1900 nM | – | – | – | – | – |
| CC[C@H](C)[C@H](NC(=O)[C@H](CCCN=C(N)N)NC(=O)[C@H](CCCN=C(N)N)NC(=O)[C@H](CC(C)C)NC(=O)[C@H](Cc1ccccc1)NC(=O)[C@@H](NC(=O)CNC(=O)[C@@H](N)Cc1ccc(O)cc1)[C@@H](C)c1c(C)cccc1C)C(=O)N[C@@H](CCCN=C(N)N)C(=O)N1CCC[C@H]1C(=O)N[C@@H](CCCCN)C(N)=O | 40800 nM | 360 | – | 113 nM | – | 2800 nM | – | – | – | – | – |
| CC[C@H](C)[C@H](NC(=O)[C@H](CCCN=C(N)N)NC(=O)[C@H](CCCN=C(N)N)NC(=O)[C@H](CC(C)C)NC(=O)[C@H](Cc1ccccc1)NC(=O)[C@H](CCCCN)NC(=O)CNC(=O)[C@@H](N)Cc1ccc(O)cc1)C(=O)N[C@@H](CCCN=C(N)N)C(=O)N1CCC[C@H]1C(=O)N[C@@H](CCCCN)C(N)=O | – | > 120 | 31 | 240 nM | > 330 | 7400 nM | 15.6% | 30% | – | – | – |
| CC[C@H](C)[C@H](NC(=O)[C@H](CCCN=C(N)N)NC(=O)[C@H](CCCN=C(N)N)NC(=O)[C@H](CC(C)C)NC(=O)[C@H](Cc1ccccc1)NC(=O)[C@@H](Cc1ccccc1)NC(=O)CNC(=O)[C@@H](N)Cc1ccc(O)cc1)C(=O)N[C@@H](CCCN=C(N)N)C(=O)N1CCC[C@H]1C(=O)N[C@@H](CCCCN)C(N)=O | 370 nM | 62 | 15 | 5.9 nM | 125 | 86 nM | – | – | – | – | – |
| CC[C@H](C)[C@H](NC(=O)[C@H](CCCN=C(N)N)NC(=O)[C@H](CCCN=C(N)N)NC(=O)[C@H](CC(C)C)NC(=O)[C@H](Cc1ccccc1)NC(=O)[C@H](CCC(=O)O)NC(=O)CNC(=O)[C@@H](N)Cc1ccc(O)cc1)C(=O)N[C@@H](CCCN=C(N)N)C(=O)N1CCC[C@H]1C(=O)N[C@@H](CCCCN)C(N)=O | – | > 200 | 44 | 150 nM | 20 | 6600 nM | – | – | 48% | – | – |
| CC[C@H](C)[C@H](NC(=O)[C@H](CCCN=C(N)N)NC(=O)[C@H](CCCN=C(N)N)NC(=O)[C@H](CC(C)C)NC(=O)[C@H](Cc1ccccc1)NC(=O)[C@H](Cc1ccc(O)cc1)NC(=O)CNC(=O)[C@@H](N)Cc1ccc(O)cc1)C(=O)N[C@@H](CCCN=C(N)N)C(=O)N1CCC[C@H]1C(=O)N[C@@H](CCCCN)C(N)=O | 220 nM | 25 | – | 8.9 nM | – | 290 nM | – | – | – | – | – |
| CC[C@H](C)[C@H](NC(=O)[C@H](CCCN=C(N)N)NC(=O)[C@H](CCCN=C(N)N)NC(=O)[C@H](CC(C)C)NC(=O)[C@H](Cc1ccccc1)NC(=O)[C@@H](CCC(=O)O)NC(=O)CNC(=O)[C@@H](N)Cc1ccc(O)cc1)C(=O)N[C@@H](CCCN=C(N)N)C(=O)N1CCC[C@H]1C(=O)N[C@@H](CCCCN)C(N)=O | 5700 nM | 5 | 2.3 | – | 12 | – | – | – | – | – | – |
| CC[C@H](C)[C@H](NC(=O)CNC(=O)[C@@H](N)Cc1ccc(O)cc1)C(=O)N[C@@H](Cc1ccccc1)C(=O)N[C@@H](CC(C)C)C(=O)N[C@@H](CCCN=C(N)N)C(=O)N[C@@H](CCCN=C(N)N)C(=O)N[C@H](C(=O)N[C@@H](CCCN=C(N)N)C(=O)N1CCC[C@H]1C(=O)N[C@@H](CCCCN)C(N)=O)[C@@H](C)CC | 460 nM | 12 | 22 | 40 nM | – | 860 nM | – | – | – | – | – |
| CC[C@H](C)[C@H](NC(=O)[C@H](CCCN=C(N)N)NC(=O)[C@H](CCCN=C(N)N)NC(=O)[C@H](CC(C)C)NC(=O)[C@H](Cc1ccccc1)NC(=O)CNC(=O)CNC(=O)[C@@H](N)Cc1ccc(O)cc1)C(=O)N[C@@H](CCCN=C(N)N)C(=O)N1CCC[C@H]1C(=O)N[C@@H](CCCCN)C(N)=O | 1 nM | – | – | – | – | – | – | – | – | – | – |
| CC[C@H](C)[C@H](NC(=O)[C@H](CCCN=C(N)N)NC(=O)[C@H](CCCN=C(N)N)NC(=O)[C@H](CC(C)C)NC(=O)[C@H](Cc1ccccc1)NC(=O)[C@@H](Cc1ccc(O)cc1)NC(=O)CNC(=O)[C@@H](N)Cc1ccc(O)cc1)C(=O)N[C@@H](CCCN=C(N)N)C(=O)N1CCC[C@H]1C(=O)N[C@@H](CCCCN)C(N)=O | – | > 2600 | – | 23.1 nM | – | 650 nM | – | – | – | 41.7% | – |
| CC[C@@H](C)[C@@H](NC(=O)CNC(=O)[C@@H](N)Cc1ccc(O)cc1)C(=O)N[C@@H](Cc1ccccc1)C(=O)N[C@@H](CC(C)C)C(=O)N[C@@H](CCCN=C(N)N)C(=O)N[C@@H](CCCN=C(N)N)C(=O)N[C@H](C(=O)N[C@@H](CCCN=C(N)N)C(=O)N1CCC[C@H]1C(=O)N[C@@H](CCCCN)C(N)=O)[C@@H](C)CC | – | > 1100 | 19 | 55 nM | 260 | 1030 nM | – | – | – | – | 5.7% |
| CC[C@H](C)[C@H](NC(=O)[C@H](CCCNC(=N)N)NC(=O)[C@H](CCCNC(=N)N)NC(=O)[C@H](CC(C)C)NC(=O)[C@H](Cc1ccccc1)NC(=O)[C@@H](CCC(=O)O)NC(=O)CNC(=O)[C@@H](N)Cc1ccc(O)cc1)C(=O)N[C@@H](CCCNC(=N)N)C(=O)N1CCC[C@H]1C(=O)N[C@@H](CCCCN)C(N)=O | – | – | – | 1100 nM | – | 2500 nM | – | – | – | – | – |
| CC[C@H](C)[C@H](NC(=O)[C@H](CCCN=C(N)N)NC(=O)[C@H](CCCN=C(N)N)NC(=O)[C@H](CC(C)C)NC(=O)[C@H](Cc1ccccc1)NC(=O)[C@H](NC(=O)CNC(=O)[C@@H](N)Cc1ccc(O)cc1)[C@@H](C)c1ccccc1)C(=O)N[C@@H](CCCN=C(N)N)C(=O)N1CCC[C@H]1C(=O)N[C@@H](CCCCN)C(N)=O | 2800 nM | 467 | 20 | 6 nM | 112 | 112 nM | – | – | – | – | – |
| CC[C@H](C)[C@H](NC(=O)[C@H](CCCN=C(N)N)NC(=O)[C@H](CCCN=C(N)N)NC(=O)[C@H](CC(C)C)NC(=O)[C@H](Cc1ccccc1)NC(=O)[C@@H](CCCN=C(N)N)NC(=O)CNC(=O)[C@@H](N)Cc1ccc(O)cc1)C(=O)N[C@@H](CCCN=C(N)N)C(=O)N1CCC[C@H]1C(=O)N[C@@H](CCCCN)C(N)=O | – | > 260 | 22 | – | > 260 | – | – | – | – | – | – |
| CC[C@H](C)[C@H](NC(=O)[C@H](CCCN=C(N)N)NC(=O)[C@H](CCCN=C(N)N)NC(=O)[C@H](CC(C)C)NC(=O)[C@H](Cc1ccccc1)NC(=O)[C@H](Cc1ccccc1)NC(=O)CNC(=O)[C@@H](N)Cc1ccc(O)cc1)C(=O)N[C@@H](CCCN=C(N)N)C(=O)N1CCC[C@H]1C(=O)N[C@@H](CCCCN)C(N)=O | 1.1 nM | 1.2 | 30 | 0.89 nM | 315 | 27.1 nM | – | – | – | – | – |
